Bioassay records deposited in PubChem by several laboratories.
Hits are enriched below; roughly 3.7% of the tested compounds scored in any of these assays.
NPY-Y1 PAM-ag = NPY-Y1 receptor potentiators or agonists, primary screen, cell-based. Neuropeptide Y receptor type 1 (Homo sapiens), P25929. NPY-Y1 expressing cells, potentiator/agonist activation. activation, % at 3.6 µM. 0.37% of 220,000 active; in the data active means activation above about 33%, passing the limit was not always enough;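 further: cells stimulated with NPY at EC10 then isoproterenol at EC100; 0% = low agonist plus stimulus and 100% = saturating agonist plus stimulus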
Target sequence (P25929 whole entry, looked up): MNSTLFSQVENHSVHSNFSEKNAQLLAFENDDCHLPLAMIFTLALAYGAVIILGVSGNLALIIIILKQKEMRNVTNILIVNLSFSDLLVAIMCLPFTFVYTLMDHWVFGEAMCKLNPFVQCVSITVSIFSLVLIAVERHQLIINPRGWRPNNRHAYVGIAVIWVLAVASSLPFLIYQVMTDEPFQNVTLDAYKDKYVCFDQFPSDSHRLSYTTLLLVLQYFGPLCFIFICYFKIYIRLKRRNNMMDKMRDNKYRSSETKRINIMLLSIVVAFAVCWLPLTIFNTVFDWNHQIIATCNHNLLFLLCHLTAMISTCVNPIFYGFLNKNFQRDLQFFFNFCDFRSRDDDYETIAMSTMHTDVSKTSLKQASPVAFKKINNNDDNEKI
NPY2 pot ag = NPY-Y2 potentiators or agonists, primary screen, cell-based; 0.45% of 220,000 active; activation, % at 3.6 µM; cells expressing NPY-Y2, potentiator/agonist read-out; Neuropeptide Y receptor type 2 (Homo sapiens), P49146; in the data active means activation above about 27%;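 further: cells stimulated with NPY near EC25 plus isoproterenol at EC100; 0% = vehicle plus submaximal agonist and 100% = vehicle plus saturating agonist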
Target sequence (P49146 whole entry, looked up): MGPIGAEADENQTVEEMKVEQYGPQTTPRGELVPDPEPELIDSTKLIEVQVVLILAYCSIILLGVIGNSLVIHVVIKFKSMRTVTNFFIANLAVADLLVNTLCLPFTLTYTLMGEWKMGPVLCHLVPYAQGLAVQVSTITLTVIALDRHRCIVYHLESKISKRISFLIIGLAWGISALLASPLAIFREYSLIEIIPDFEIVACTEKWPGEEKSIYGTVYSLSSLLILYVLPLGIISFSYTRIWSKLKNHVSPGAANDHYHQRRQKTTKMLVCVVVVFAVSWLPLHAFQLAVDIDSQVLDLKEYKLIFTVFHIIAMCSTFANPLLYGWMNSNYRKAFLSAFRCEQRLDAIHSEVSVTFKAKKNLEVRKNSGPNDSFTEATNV
KCC2 mod = KCC2 cotransporter modulators, thallium flux, primary screen, cell-based, HEK293 KCC2, FluoZin-2 fluorescence, MLSMR; KCC2 cells, thallium flux FluoZin-2 fluorescence; Solute carrier family 12 member 5 (Homo sapiens), Q9H2X9; 2.2% of 190,000 active; AID 1456, 2008; B-score of Tl+ flux slope (higher = more flux/activation; lower = inhibition) at 10 µM;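 active means thallium flux slope and its plate-corrected score both differing from the plate sample mean at a set confidence after two filtering rounds, in either direction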;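 further: slope of fluorescence scaled to starting intensity during 10 to 20 s after thallium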
NPY Y1 blocker = NPY-Y1 receptor antagonists, primary screen, cell-based; 1% of 200,000 active; AID 1040, 2008; HEK293-CNG Y1 cells, membrane potential fluorescence; NPY at EC95, then isoproterenol; Neuropeptide Y receptor type 1 (Homo sapiens), P25929; inhibition, % at 3.6 µM;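 active means inhibition above the campaign mean inhibition of all tested compounds plus 3 SD, cut at about 20% in these data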;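 further: 0% = DMSO wells given NPY plus isoproterenol and 100% = isoproterenol alone without NPY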
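material = HEK293 cells with Y1 receptor plus CNG channel | also added = NPY 25 nM then isoproterenol 1 µM plus Ro 20-1724 25 µM | schedule = dye 3 h, compound 60 min room temperature, stimulation 45 min | measured by = membrane potential fluorescence | benchmarks = high control isoproterenol alone, low control NPY with isoproterenol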
Furin inhibitor = human furin inhibitors, primary screen, biochemical, fluorescence intensity | P09958 | purified furin, fluorogenic substrate cleavage | inhibition, % at 20 µM or 30 µM | 0.061% of 220,000 active | AID 463115, 2010; in the data active means inhibition above about 25%
NPY-Y2 antag = NPY-Y2 receptor antagonists, primary screen, cell-based | Neuropeptide Y receptor type 2 (Homo sapiens), P49146 | NPY-Y2 expressing cells, antagonist mode | inhibition, % at 2.7 µM | 0.99% of 140,000 active | AID 793, 2007; in the data active means inhibition above about 17%;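 further: 0% = vehicle with agonist challenge and 100% = reference antagonist with challenge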
KCC2 secondary = KCC2 modulators in sodium-free buffer, confirmation, cell-based, HEK293 KCC2, thallium flux, secondary assay | normalised thallium flux (F/F0 slope) at 10 µM | AID 1713, 2009 | shares compounds with KCC2 mod | 15% of 3,700 active | FluoZin2 fluorescence; stronger effect = higher value;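 active means thallium flux slope above the same plate's solvent-only control mean plus 3 SD; inconclusive means the two replicate wells disagree; inactive means no significant difference from solvent-only control wells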
KCC2 bumet counter = thallium flux persisting under bumetanide in KCC2 cells, confirmation, counter-screen for KCC2 modulator project, cell-based, HEK293 KCC2, FluoZin2, secondary assay 3; shares compounds with KCC2 mod; HEK293-KCC2 + bumetanide/ouabain; stronger effect = higher value; normalized thallium flux at 10 µM; 49% of 3,700 active; AID 1714, 2009;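 active means thallium entry rate above the same plate's blocked-transporter control wells by more than 3 SD; inconclusive means the two repeat wells disagree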;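 further: raw slope of fluorescence over initial fluorescence between 10 and 20 s after thallium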
KCC2 secondary2 = KCC2 modulators without ouabain present, confirmation, cell-based, HEK293 KCC2, thallium flux, FluoZin2, secondary assay 2. shares compounds with KCC2 mod. thallium flux FluoZin2 fluorescence; actives lie on both sides; F/F0 rise rate, 10–20 s post-thallium. normalized thallium flux at 10 µM. 23% of 3,700 active. AID 1715, 2009;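 active means thallium flux slope more than 3 SD above or below the plate's solvent-only control mean, mostly below; inconclusive means the two repeat wells disagreed; inactive means no significant shift from solvent-only controls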;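 further: raw slope with 0.1% DMSO as baseline and bumetanide as block control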
HEK counter1 = thallium flux modulation in parental HEK cells, confirmation, counter-screen for KCC2 modulator project, cell-based, counterscreen 1 | HEK293 parental cells, thallium flux FluoZin2, ouabain; baseline-ratio fluorescence slope, 10–20 s after thallium | 46% of 3,700 active | shares compounds with KCC2 mod | thallium flux rate (normalised fluorescence) at 10 µM;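 active means thallium flux rate significantly above the same plate's solvent-only control wells, beyond their mean plus 3 SD; inconclusive means the two replicate wells gave conflicting results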
KCC2 retest ouab = KCC2 inhibitors and activators, ouabain retest, confirmation, HEK-KCC2 cells. HEK293-KCC2, thallium flux FluoZin2 fluorescence; bidirectional: low = inhibitor, high = activator. raw Tl+ flux slope (below DMSO = inhibition, above = activation) at 10 µM. shares compounds with KCC2 mod. 48% of 3,700 active;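 active means thallium flux slope beyond 3 SD from same-plate DMSO control mean in most replicates, usually higher, sometimes lower; inconclusive means repeat tests gave conflicting results; inactive means no significant difference from controls in most replicates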;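 further: slope of initial-normalized fluorescence between seconds 10 and 20 after thallium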
HEK293 Tl flux2 = native HEK Tl+ uptake effects, second counter-screen – HEK cells, counterscreen 2, counter-screen for KCC2 modulator project, confirmation; shares compounds with KCC2 mod; HEK293 parental, thallium flux FluoZin-2 fluorescence slope; thallium flux slope at 10 µM; 33% of 3,700 active;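 active means thallium flux slope above the same plate's solvent-control mean plus 3 SD in both duplicate wells; inconclusive means duplicate wells that disagreed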;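 further: run without ouabain in cells lacking the KCC2 cotransporter; slope of fluorescence scaled to its starting value between 10 and 20 s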
* = called active by the depositor; u = inconclusive; x = no result shown.

SMILES	NPY-Y1 PAM-ag	NPY2 pot ag	KCC2 mod	NPY Y1 blocker	Furin inhibitor	NPY-Y2 antag	KCC2 secondary	KCC2 bumet counter	KCC2 secondary2	HEK counter1	KCC2 retest ouab	HEK293 Tl flux2
CC(NC(=O)CCC(=O)c1ccc(F)cc1)C1CC2CCC1C2 (stereo unspecified)	-16	-15	-1	4	-2	x	x	x	x	x	x	x
O=C(NC(=S)N1CCN(c2ccccn2)CC1)c1ccccc1	-16	-4	17*	2	-19	1	0.0062	0.043*	0.035	0.03*	0.039*	0.019*
CSc1nc2ccccc2n1Cc1c(Cl)cccc1Cl	14	15	x	3	-14	10	x	x	x	x	x	x
CCCCc1c(C)nc2ccccc2c1SCCC(=O)O	-5	18	-2.1	-1	-15	x	x	x	x	x	x	x
CSc1nc(SCCN(C)C)c2c3c(sc2n1)COC(C)(C)C3	-35	-9	0.96	x	-19	x	x	x	x	x	x	x
COc1ccc(-c2nn(-c3ccccc3)cc2CNCCN2CCOC2=O)c(F)c1	0	-14	x	1	-18	x	x	x	x	x	x	x
O=C(C1CC(c2ccccc2O)=NO1)N1CCc2ccccc2C1 (stereo unspecified)	-38	-2	-3.2*	14	-22	15	0.0068	0.0053	u	0.008	0.018	0.011
NC(=O)CSc1nnc(CSc2ncccn2)n1-c1ccccc1	6	9	-0.25	-6	-14	x	x	x	x	x	x	x
Cc1onc(-c2ccccc2)c1C(=O)NNC(=S)NC(=O)c1ccc(Cl)cc1Cl	-16	-5	16*	9	-9	8	u	0.044*	0.055*	0.039*	0.045*	0.042*
CC(C)OCCCn1c(-c2ccc(Br)cc2)c[nH]c1=S	7	24	9.5*	6	-20	x	0.0094	0.043*	0.036	0.02*	0.04*	0.013*
CN(CC(=O)Nc1cc(S(=O)(=O)N2CCCC2)ccc1Cl)Cc1cccs1	5	-3	-5.3*	x	-12	x	u	0.0047	0.032	0.0034	0.014*	0.011
Cc1[nH]nc2c1C(c1ccc(Cl)cc1)C(C#N)=C(N)O2 (stereo unspecified)	16	3	-1.4	-8	-33	0	x	x	x	x	x	x
COc1ccc2nc(NC(=O)CNS(=O)(=O)c3cccs3)sc2c1	-5	7	x	2	-14	1	0.01	0.0065	0.031	0.0077	u	u
CCCOc1cccc(NC(=O)OC2CCN(C)CC2)c1	5	4	0.51	8	-9	3	x	x	x	x	x	x
CC1Cc2ccccc2N1C(=O)CCn1c(=O)sc2ccccc21 (stereo unspecified)	x	x	-1.7*	x	-9	x	0.0041*	0.0033*	0.021*	u	0.013*	u
O=C(CCCc1ccccc1)NCc1ccc(F)cc1	7	10	-1.2	0	-7	3	x	x	x	x	x	x
C=CCOc1c(Br)cc(/C=N/Nc2ccc(C(=O)O)cc2)cc1OCC	6	10	-5.7*	0	2	4	0.0059	0.0058*	0.028	0.0079	0.017	0.01
COc1ccc(OC)c(NC(=O)CN(c2ccc(C(C)C)cc2)S(=O)(=O)c2c(C)noc2C)c1	-20	-16	x	8	-1	11	x	x	x	x	x	x
O=C(Nc1ccc(Cl)cc1)C1C2CCC3C(CCC21)C3(Cl)Cl (stereo unspecified)	0	-2	-1.3	12	-30	4	x	x	x	x	x	x
CCNCc1ccc(OCc2ccccc2F)c(OC)c1	-17	-3	-0.37	3	-24	x	x	x	x	x	x	x
Cc1ccc(C(=O)/C=C2/NC(=O)CS2)cc1	16	19	0.87	-4	-10	-2	x	x	x	x	x	x
COc1ccc(S(=O)(=O)Nc2cccc(S(=O)(=O)N3CCCCCC3)c2)cc1	6	15	-0.47	1	-17	2	x	x	x	x	x	x
CCOc1cccc(-c2nc(C(N)=O)c3[nH]c(=O)n(-c4cccc(Cl)c4)c3n2)c1O	10	-2	-0.037	0	-27	-1	x	x	x	x	x	x
Cc1ccc(NC(=S)NC(NC(=O)c2ccco2)C(Cl)(Cl)Cl)cc1 (stereo unspecified)	15	11	8.2*	8	-22	1	0.0074	0.0043	0.029	0.0079	0.018	0.011
CCC1=NN2C(=N)/C(=C\c3cccn3-c3cccc(Cl)c3)C(=O)N=C2S1	4	-5	8.8*	-2	-10	x	0.017	0.05*	u	0.021*	0.026*	0.021*
CC(CCCC(C)(C)O)CC1C2=C(CCCC2=O)OC2=C1C(=O)CCC2 (stereo unspecified)	4	-4	0.27	0	-32	x	x	x	x	x	x	x
COc1ccccc1NC(=S)N=Nc1c(O)[nH]c2ccc(Br)cc12	28	9	9.1*	x	-25	x	0.0071	0.01*	0.037	0.014*	u	0.017*
Cc1cccc(C(=O)NC(=S)NNC(=O)Cc2ccccc2)c1	2	4	14*	3	-1	1	0.019*	0.048*	0.037	0.025*	0.041*	0.015*
COc1ccccc1N1CCN(C(=S)NC(=O)/C=C/c2ccc(F)cc2)CC1	10	-19	27*	x	-17	x	0.0055	0.039*	0.034	0.015*	0.031*	0.018*
